# Screening results from PubChem BioAssay.
# CYP2C9 act – increases human cytochrome P450 2C9 activity | P11712 | hit rate 1.4% among 96,000 | recombinant CYP2C9, luciferin-H conversion, luminescence; hits give high values; factor 1 = untreated enzyme, 0 = blocked | activation factor at 5 µM;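 active = activation factor of 2 or more for CYP2C9 at a 5 µM dose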;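 note: 0 = sulfaphenazole-blocked wells and 1 = vehicle-only wells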
# Target sequence (P11712 whole entry, looked up): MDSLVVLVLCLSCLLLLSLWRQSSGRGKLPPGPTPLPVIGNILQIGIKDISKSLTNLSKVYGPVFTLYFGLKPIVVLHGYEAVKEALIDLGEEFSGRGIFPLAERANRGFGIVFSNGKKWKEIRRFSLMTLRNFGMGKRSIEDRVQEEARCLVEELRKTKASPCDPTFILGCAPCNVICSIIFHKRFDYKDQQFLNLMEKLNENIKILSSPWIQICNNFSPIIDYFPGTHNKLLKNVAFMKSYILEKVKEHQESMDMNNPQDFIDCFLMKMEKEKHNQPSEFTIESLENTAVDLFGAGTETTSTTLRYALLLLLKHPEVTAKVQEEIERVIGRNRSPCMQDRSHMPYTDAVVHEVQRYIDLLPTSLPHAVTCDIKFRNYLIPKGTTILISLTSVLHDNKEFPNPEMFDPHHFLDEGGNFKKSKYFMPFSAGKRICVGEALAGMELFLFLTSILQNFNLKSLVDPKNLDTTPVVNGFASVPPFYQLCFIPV
# CYP2C19 activ – cytochrome P450 2C19 (human) activation | P33261 | recombinant CYP2C19, luciferin-H EGE luminescence; hits give high values; 0 = fully inhibited enzyme, 1 = untreated enzyme | activation factor at 5 µM | 96,000 tested, under 10 active;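 active = activation factor of at least 2 at 5 µM in the primary screen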;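 note: 0 = wells with 2.5 mM tranylcypromine and 1 = vehicle-only wells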
# CYP2C19 inhib – blocks human cytochrome P450 2C19 | hit rate 21% among 96,000 | AID 778 | inhibition, % at 5 µM | P33261 | CYP2C19 Supersomes, luciferin-H EGE luminescence, 30 min;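 active = CYP2C19 inhibition above a set limit at 5 µM in the primary screen, cut at about 50% in these data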;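 note: plate controls were negative control wells for no effect and 2.5 mM tranylcypromine positive control for full effect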
# CYP2C9 inhib – blocks human cytochrome P450 2C9 | P11712 | hit rate 20% among 96,000 | CYP2C9 Supersomes, luciferin-H conversion, luminescence | inhibition, % at 5 µM | AID 777;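 active = blocking of liver enzyme CYP2C9 beyond about 50% at 5 µM, limit read from the data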
# tolC growth inh – growth inhibitors of E. coli BW25113 tolC mutant; growth inhibition, % at 10 µM (by protocol); OD615; hit rate 2.2% among 65,000;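 active = growth inhibition at or above a cutoff equal to the mean over every tested compound plus 3 SD, cut at about 60% in these data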;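 note: growth measured after 20 h incubation at 37 °C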
#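 signal = optical density read at 615 nm | test system = E. coli ΔtolC::kan strain BW25113 | timing = 20 h compound exposure of bacteria at 37 °C | buffer or medium = LB medium plus 50 µg/mL kanamycin | compound dosing = 10 µM final, single dose | evaluation = % inhibition of E. coli growth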
# E coli WT exp – E. coli BW25113 growth inhibition, expanded screen | OD600 absorbance | growth inhibition, % at 100 µM | hit rate 0.15% among 98,000 | AID 710;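 active = growth inhibition above about 50% at one test dose, limit read from the data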;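 note: growth measured after 20 h incubation at 37 °C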
# * hit, by the source's call; nt = not tested or not shown. Compounds with a hit are over-represented: about 29% of the library has one in this group of screens.
SMILES,CYP2C9 act,CYP2C19 activ,CYP2C19 inhib,CYP2C9 inhib,tolC growth inh,E coli WT exp
O=C1C(Cc2ccc(O)cc2)NC(=S)N1c1ccccc1 (stereo unspecified),0.6,0.4,56.9*,38.4,nt,2.0
Cc1sc(=NC(=O)c2ccco2)n(C)c1-c1ccc(F)cc1,0.7,0.5,45.7,32.1,nt,-5.0
N#Cc1c(NC(=O)CSc2n[nH]c(Cc3ccccc3)n2)oc(-c2ccccc2)c1-c1ccccc1,0,0.1,91.1*,98.9*,63.8*,-13.0
FC(F)(F)c1nnc2ccc(NCn3nnc4ccccc43)nn12,0.3,0.6,43.0,68.5*,3.8,5.0
c1ccc2c(-c3nc(C4CCCCC4)no3)cc(-c3ccncc3)nc2c1,0.2,0.4,57.4*,80.4*,20.2,-10.0
CCN(CC)C(=O)CN1C(=O)COCC1=O,0.8,0.9,8.1,19.7,nt,-7.0
COc1cc(C2c3c(-c4cc(Cl)c(C)cc4O)n[nH]c3C(=O)N2Cc2cccnc2)ccc1O (stereo unspecified),0.9,0.9,11.4,14.2,35.1,2.0
N#Cc1c(NC(=O)CN2CCOCC2)oc(-c2ccccc2)c1-c1ccccc1,0.6,0.9,12.0,44.6,33.2,-8.0
Cc1ccc(-c2nn(CC(=O)N(C)C)c(=O)c3ccccc23)cc1S(=O)(=O)N(C)C,0.4,0.8,21.2,62.2*,nt,7.0
O=C(CN1CCCc2ccccc21)NC(=O)NCc1ccco1,0.5,0.3,68.7*,45.8,-6.9,-15.0
COC(=O)c1cc(C(=O)c2ccc(Cl)cc2Cl)cn1C,0.9,0.4,57.9*,14.3,nt,4.0
Cc1cc(C(=O)OCC(=O)c2ccc3c(c2)OCCO3)c(C)o1,0.6,0.1,86.5*,39.5,53.2,-4.0
CCCC(=O)Nc1ccccc1-c1nnc(SC)[nH]c1=O,0.8,1.1,-8.2,23.2,-7.5,4.0
COc1ccc(CCNC(=O)c2nnn(-c3ccccc3OC)c2N)cc1OC,1,0.9,9.0,2.1,6.5,-8.0
